Source: PubChem
Diaphorase inh = diaphorase inhibition or chemical oxidation counter-screen | diaphorase resazurin-to-resorufin fluorescence, NADH, 16 min; bacterial (C. kluyveri) enzyme, not human | inhibition, % at 20 µM | actives 0.69% (n = 190,000);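 active means primary screen inhibition at 20 µM above a set limit, cut at about 50% in these data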;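 further: plate controls were DMSO with full reaction for no effect and wells lacking NADH for full effect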
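material = Clostridium kluyveri diaphorase enzyme | amount = 0.14 U/mL diaphorase, enzyme working solution | schedule = incubation 16 min, room temperature | detection = fluorescence of resorufin formed from resazurin, Ex 544/Em 590 nm | benchmarks = positive control minus NADH, DMSO neutral control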
Cl transport mod = modulates chloride dependent transport by human KCC2 | actives 2.2% (n = 190,000) | KCC2 cells, thallium flux FluoZin-2 fluorescence | B-score of Tl+ flux slope (higher = more flux/activation; lower = inhibition) at 10 µM;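 active means thallium flux slope and its plate-corrected score both differing from the plate sample mean at a set confidence after two filtering rounds, in either direction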;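 further: slope of fluorescence scaled to starting intensity during 10 to 20 s after thallium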
WT yeast gro inh = growth inhibition of WT yeast, mitochondrial fusion screen | mitochondrial fusion phenotypic screen, WT strain | inhibition, % at 10 µM | actives 2.1% (n = 190,000) | AID 1362; in the data active means inhibition above about 58%; tested in S. cerevisiae
Diaphorase act = diaphorase activation or chemical reduction counter-screen; Diaphorase/resazurin coupled assay, resorufin fluorescence, 16 min; active compounds read high; 1 = vehicle wells, 0 = NADH-free wells; activation factor at 20 µM; actives 0.005% (n = 190,000);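 active means diaphorase activity raised at least twofold by the compound at 20 µM; inactive means activation factor below 2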
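Test system: Clostridium kluyveri diaphorase, purified enzyme; input: enzyme 0.07 U/mL final; buffer or medium: 50 mM HEPES pH 7.4 with 4.542 mM MgCl2, 0.005% Tween 20; also added: 0.114 mM NADH and 0.1 mM resazurin, final amounts; schedule: 16 min enzyme reaction, ambient temperature; technique: fluorescence of resorufin, 544 nm excitation, 590 nm emission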
ROMK mod = human ROMK K+ channel modulation, primary screen. P48048. Tet-inducible ROMK, thallium flux fluorescence; actives lie on both sides. B-score at 10 µM. actives 2% (n = 130,000);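 active means signal ratio slope over the read window, or its plate-corrected B-score, at least 3 SD from the plate mean, either direction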;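 further: B-score of the F/F0 ratio slope over 7 to 12 s after thallium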
Target sequence (P48048 whole entry, looked up): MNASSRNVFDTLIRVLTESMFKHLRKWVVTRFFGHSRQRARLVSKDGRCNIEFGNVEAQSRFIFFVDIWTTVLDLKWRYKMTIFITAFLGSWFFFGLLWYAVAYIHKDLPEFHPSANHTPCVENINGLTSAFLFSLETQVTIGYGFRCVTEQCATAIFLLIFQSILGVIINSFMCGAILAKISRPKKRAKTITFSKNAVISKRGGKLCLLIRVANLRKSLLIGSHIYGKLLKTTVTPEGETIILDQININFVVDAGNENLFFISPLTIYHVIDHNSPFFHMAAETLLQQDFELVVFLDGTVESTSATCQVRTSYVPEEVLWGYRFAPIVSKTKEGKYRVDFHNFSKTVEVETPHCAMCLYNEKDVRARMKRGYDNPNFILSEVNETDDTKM
Lmaj promast = reduces viability of Leishmania major promastigotes. resazurin fluorescence viability. inhibition, % at 10 µM. actives 9% (n = 200,000). AID 1063; in the data active means inhibition above about 50%;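 further: promastigotes grown with compound for 44 hours at 28 °C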
Numbers without * were called inactive; / = no result given. In the library only some 12% were active in any assay of this set; here they are far more common.

SMILES	Diaphorase inh	Cl transport mod	WT yeast gro inh	Diaphorase act	ROMK mod	Lmaj promast
CC(=O)Nc1nc(SCCCc2ccccc2)n[nH]1	9	0.72	-3	0.9	/	-6
COc1ccc2cc(CN(CC3CCCO3)C(=O)Nc3ccccc3OC)c(=O)[nH]c2c1 (configuration not stated)	18	-0.19	0	0.8	-0.034	16
CC(=O)N(CCO)Cc1cc2cc(C)cc(C)c2[nH]c1=O	13	0.091	-15	0.9	/	0
Cn1c(-c2ccccc2)c(C=O)c2ccccc21	15	-3.1	5	0.8	-0.22	-8
COc1ccc(C)cc1N1C(=N)/C(=C2/Nc3ccccc3S2)C(c2ccccc2)C1=O (configuration not stated)	12	-0.91	84*	0.9	-0.11	100*
COc1ccc(NS(=O)(=O)c2cccc(NC(=O)COc3ccc(OC)cc3)c2)cc1	/	-3.8	/	/	/	/
CCCCN(CC)C(=S)Nc1ccc2nc(N3CCN(C)CC3)cc(C)c2c1	-16	2.1	8	1.2	-0.55	53*
CC(=O)c1ccc(OCC(O)CN2CC(C)OC(C)C2)cc1 (configuration not stated)	-12	0.84	-10	1.1	/	37
CCOC(=O)C(C)(C)N(Cc1cccc(C)c1)S(=O)(=O)c1cccc([N+](=O)[O-])c1	4	-0.26	21	1	/	40
CC(=O)Nc1ccc(S(=O)(=O)N2CCOCC2)cc1	-6	/	-5	1.1	0.4	-3
FC(F)(F)c1cc(-c2ccc(Cl)cc2)nc2ncnn12	14	/	11	0.9	0.024	0
CC(C)N(C(=O)Nc1ccc2nsnc2c1)C(C)C	60*	/	-10	0.4	0.65	-3
O=C(CSc1nc2ccccc2s1)N1CCCCC1	19	-0.036	5	0.8	-1.4	3
O=C(NCCc1c[nH]c2ccccc12)C1CCN(S(=O)(=O)c2ccccc2F)CC1	-6	-2.8	-1	1.1	-0.83	98*
N#C/C(=N\Nc1ccc(F)cc1)C(=N)N1CCCCC1	-1	-1.1	12	1	-0.48	78*
N#Cc1c(-c2cccs2)cc(-c2cccnc2)nc1N	24	/	0	0.8	/	53*
CC(=O)Nc1ccc(NC(=O)c2ccc(C)c(S(=O)(=O)Nc3cccc(C)c3)c2)cc1	10	-0.93	-12	0.9	-0.49	30
CCOC(=O)c1ccc(NC(=O)Nc2cc(C)cc(C)n2)cc1	-7	0.4	7	1.1	0.57	-3
COc1ccc(CCNCc2ccc(OCc3ccc(Cl)nc3)c(OC)c2)cc1OC	-4	0.0034	3	1	0.44	90*
CCNc1ccc(C(=O)OCC(=O)c2cc(C)n(Cc3ccc4c(c3)OCO4)c2C)cc1[N+](=O)[O-]	3	-0.071	-15	1	-0.52	67*
CCN(CC)c1ccc(/C=N/NC(=O)c2ccco2)cc1	-4	-0.13	5	1	1.9	50*
Clc1ccc(C2=NNC(=NCc3ccc4c(c3)OCO4)SC2)cc1	3	-1	61*	1	/	16
COc1ccc(/C=C2\COc3ccccc3C2=O)cc1OC	22	0.033	22	0.8	-2.4	100*
O=S(=O)(c1ccc2nc(-c3ccco3)c(-c3ccco3)nc2c1)N1CCOCC1	67*	-0.047	5	0.3	-0.34	0
Cc1scc(C(=O)NNC(=S)NC(C)c2ccccc2)c1C (configuration not stated)	-1	-0.71	4	1	-0.92	15
SMILES	Diaphorase inh	Cl transport mod	WT yeast gro inh	Diaphorase act	ROMK mod	Lmaj promast
CCOP(=O)(OCC)C(Nc1cccc(C(F)(F)F)c1)c1ccc(C)cc1 (configuration not stated)	20	-1.2	30	0.8	/	59*
Cc1ccc2nc(NNC(=O)c3ccc(S(=O)(=O)N4CCc5ccccc5C4)cc3)sc2c1	-12	-0.67	-2	1.1	0.12	100*
CCOC(=O)CN1C(=O)S/C(=C/c2ccc(OC)c([N+](=O)[O-])c2)C1=O	9	-0.3	-5	0.9	-0.019	-2
O=C(Cn1nnc(-c2ccc(CN3CCOCC3)cc2)n1)N1CCCc2ccccc21	25	/	-3	0.7	/	84*
CCOC(=O)c1ccccc1NC(=O)c1cn(-c2ccc(C)c(C)c2)c(=O)c2ccccc12	8	0.96	5	0.9	1.1	98*
CC(=O)Nc1cccc(-c2nnc(SCc3ccccc3C#N)n2C)c1	6	0.35	10	0.9	/	-3
COc1ccc(Nc2nnc(SCC(=O)/C=C3/N(C)c4ccccc4C3(C)C)s2)cc1	26	-3.5	31	0.7	-0.49	96*
CCOC(=O)C1=C(C)N=C2c3ccccc3C(=O)C2C1c1ccccc1 (configuration not stated)	22	0.49	0	0.8	0.63	-3
Oc1[nH]c2ccccc2c1N=Nc1nc(Nc2ccccc2)nc(N2CCOCC2)n1	/	-0.12	/	/	/	/
COc1ccccc1C(=O)Nc1nc2cc3c(cc2s1)OCCO3	10	0.12	4	0.9	/	75*
CCOc1ccc(N2C(=O)CC(N3CCN(c4ccccc4F)CC3)C2=O)cc1 (configuration not stated)	33	-0.49	-25	0.7	/	-8
O=[N+]([O-])c1ccc(/C=N/Nc2nc(-c3ccccc3)c3cc(Br)ccc3n2)o1	-4	0.56	73	1	0.1	93*
O=S(=O)(CCN1CCSCC1)c1ccccc1	/	-0.22	/	/	/	/
COn1c(=S)[nH]c2ccccc2c1=O	25	/	-6	0.7	0.85	-6
C/C(=N\NC(=O)c1cc(Cl)ccc1O)c1ccc(Br)s1	0	15*	-6	1	0.49	-1
Cc1cccc(N2CCN(C(=O)C3CCN(S(=O)(=O)c4cccnc4)CC3)CC2)c1C	20	-0.05	5	0.8	/	14
Cc1ccccc1-n1c(SCC(=O)Nc2ccccc2)nc2nc3c(cc2c1=O)CCCC3	19	-0.48	5	0.8	-0.34	98*
CC1=CC(C)(C)N=C(Nc2ccc(C)cc2)S1	17	0.62	10	0.8	/	29
COc1cc(C)ccc1OCCCCN1CC(C)OC(C)C1 (configuration not stated)	5	/	4	1	-0.49	97*
COc1cccc(/C=N/NC(=O)c2[nH]c(C)c(C(=O)N/N=C/c3cccc(OC)c3O)c2C)c1O	14	-1.5	-3	0.9	1.4	91*
COc1cc(OC)c(CNC2CCCCCC2)cc1Br	0	0.44	12	1	-1.6	47
CC(C)(C)NC(=O)CSc1ncnc2c1nnn2Cc1ccccc1Cl	16	/	-42	0.8	-1.5	57*
CC12C=CC3(O1)C(C(=O)N(c1ccccc1)C3C(=O)NC1CCCC1)C2C(N)=O (configuration not stated)	9	-1	-14	0.9	-0.55	-5
